Test results from PMC3086766 (Bioconjugate chemistry, 2011).
Where “and” joins values, the source holds several entries; their conditions need not be identical. Identical values can stand only once.

Key:
[1] = tested on: male ICR mice; assay: In-vivo biodistribution study in mice; set-up: species or system mouse; conditions: for Blood uptake / Bone uptake / Brain uptake / Heart uptake / Kidney uptake / Liver uptake / Lung uptake / Muscle uptake / Pancreas uptake / Skin uptake / Spleen uptake: iv tail vein; for in vivo de-fluorination (from bone (femur) values): within 30 min post injection
Procedure, shortened: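 Normal male ICR mice (20–25 g), 6 per group, under isoflurane (1–2%, 1 L oxygen/min). Each received 25 μCi radiotracer in 0.15 mL saline via lateral tail vein. Killed by cardiac excision under anesthesia at 2 and 30 min. Organs weighed and gamma-counted. Percent dose per gram calculated against counts of 1.0% of initial dose, taken from 100-fold diluted injectate aliquots.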

[2] = biological target: AD plaques (β-amyloid plaques) in human brain tissue homogenates (Homo sapiens, UniProt P05067); assay: In vitro competition binding assay against [18F]-AV-45 in AD brain homogenates
Chain of AD plaques (β-amyloid plaques) in human brain tissue homogenates (P05067 672-713 limits assumed): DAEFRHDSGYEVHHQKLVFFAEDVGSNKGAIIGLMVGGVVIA
Procedure, shortened: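 Gray matter from human Alzheimer's brain sections with plaques, homogenized in PBS pH 7.2 (20–50 μg per tube). Incubated with [18F]-AV-45 and competitor (10−5–10−10 M, serially diluted in PBS with 0.1% BSA) in 1 mL final, 37 °C for 120 min. IMPY 600 nM defined nonspecific binding. Bound and free separated by vacuum filtration. Ki by nonlinear regression; n = 5–6.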

For `CNc1ccc(/C=C/c2ccc(OCCOCCOCCNC(=O)CO/N=C/c3ccc(OCCOCCOCCF)nc3)nc2)cc1` [[^18F]23, 2-((E)-(6-(2-(2-(2-fluoroethoxy)ethoxy)ethoxy)pyridin-3-yl)methyleneaminooxy)-N-(2-(2-(2-(5-((E)-4-(methylamino)styryl)pyridin-2-yloxy)ethoxy)ethoxy)ethyl)acetamide], the Blood uptake ([1]; 2 min post injection) was 9.34 ± 1.37 % dose/gram, the Bone uptake ([1]; 2 min post injection) was 2.00 ± 0.33 % dose/gram and the Brain uptake ([1]; 2 min post injection) was 1.69 % dose/gram and 1.69 ± 0.44 % dose/gram. The Heart uptake ([1]; 2 min post injection) was 13.1 ± 3.08 % dose/gram, the Kidney uptake ([1]; 2 min post injection) was 14.1 ± 2.85 % dose/gram and the Liver uptake ([1]; 2 min post injection) was 22.2 ± 3.99 % dose/gram. For the same compound, the Lung uptake ([1]; 2 min post injection) was 7.09 ± 1.37 % dose/gram, the Muscle uptake ([1]; 2 min post injection) was 1.32 ± 0.50 % dose/gram and the Pancreas uptake ([1]; 2 min post injection) was 5.13 ± 1.08 % dose/gram. The Skin uptake ([1]; 2 min post injection) was 0.79 ± 0.20 % dose/gram, the Spleen uptake ([1]; 2 min post injection) was 4.81 ± 1.18 % dose/gram and the Blood uptake ([1]; 30 min post injection) was 4.94 ± 0.91 % dose/gram. It also gave a Bone uptake ([1]; 30 min post injection) of 2.27 ± 0.41 % dose/gram, a Brain uptake ([1]; 30 min post injection) of 0.96 ± 0.16 % dose/gram and a Heart uptake ([1]; 30 min post injection) of 3.72 ± 0.84 % dose/gram. For the same compound, the Kidney uptake ([1]; 30 min post injection) was 6.83 ± 1.93 % dose/gram, the Liver uptake ([1]; 30 min post injection) was 19.1 ± 3.65 % dose/gram and the Lung uptake ([1]; 30 min post injection) was 3.53 ± 0.38 % dose/gram. It also gave a Muscle uptake ([1]; 30 min post injection) of 1.56 ± 0.27 % dose/gram, a Pancreas uptake ([1]; 30 min post injection) of 2.28 ± 0.48 % dose/gram and a Skin uptake ([1]; 30 min post injection) of 1.50 ± 0.25 % dose/gram. The Spleen uptake ([1]; 30 min post injection) was 3.57 ± 0.68 % dose/gram, the “in vivo de-fluorination (from bone (femur) values)” value [1] was “very little de-fluorination” and the Ki [2] was 11.8 ± 3.06 nM.

In the case of `CNc1ccc(/C=C/c2ccc(OCCOCCOCCOCCOCCOCCNC(=O)CO/N=C/c3ccc(OCCOCCOCCF)nc3)nc2)cc1` [[^18F]24, 2-((E)-(6-(2-(2-(2-fluoroethoxy)ethoxy)ethoxy)pyridin-3-yl)methyleneaminooxy)-N-(17-(5-((E)-4-(methylamino)styryl)pyridin-2-yloxy)-3,6,9,12,15-pentaoxaheptadecyl)acetamide], the Blood uptake ([1]; 2 min post injection) is reported as 4.19 ± 1.04 % dose/gram, the Bone uptake ([1]; 2 min post injection) is reported as 1.76 ± 0.31 % dose/gram and the Brain uptake ([1]; 2 min post injection) is reported as 0.48 % dose/gram and 0.48 ± 0.12 % dose/gram. The Heart uptake ([1]; 2 min post injection) was 12.3 ± 1.79 % dose/gram, the Kidney uptake ([1]; 2 min post injection) was 15.4 ± 3.54 % dose/gram and the Liver uptake ([1]; 2 min post injection) was 29.4 ± 5.09 % dose/gram. For the same compound, the Lung uptake ([1]; 2 min post injection) was 3.70 ± 1.06 % dose/gram, the Muscle uptake ([1]; 2 min post injection) was 1.42 ± 0.46 % dose/gram and the Pancreas uptake ([1]; 2 min post injection) was 3.32 ± 0.58 % dose/gram. For the same compound, the Skin uptake ([1]; 2 min post injection) was 1.14 ± 0.44 % dose/gram, the Spleen uptake ([1]; 2 min post injection) was 3.11 ± 0.45 % dose/gram and the Blood uptake ([1]; 30 min post injection) was 2.81 ± 0.22 % dose/gram. The Bone uptake ([1]; 30 min post injection) was 1.62 ± 0.10 % dose/gram, the Brain uptake ([1]; 30 min post injection) was 0.92 % dose/gram and 0.92 ± 0.11 % dose/gram and the Heart uptake ([1]; 30 min post injection) was 4.17 ± 0.61 % dose/gram. It also gave a Kidney uptake ([1]; 30 min post injection) of 7.78 ± 0.85 % dose/gram, a Liver uptake ([1]; 30 min post injection) of 10.9 ± 1.17 % dose/gram and a Lung uptake ([1]; 30 min post injection) of 2.43 ± 0.33 % dose/gram. The Muscle uptake ([1]; 30 min post injection) was 2.01 ± 0.21 % dose/gram, the Pancreas uptake ([1]; 30 min post injection) was 2.22 ± 0.23 % dose/gram and the Skin uptake ([1]; 30 min post injection) was 1.78 ± 0.13 % dose/gram. For the same compound, the Spleen uptake ([1]; 30 min post injection) was 1.63 ± 0.19 % dose/gram and the “in vivo de-fluorination (from bone (femur) values)” value [1] was “very little de-fluorination”.
